Bioassay records: PubChem, The Scripps Research Institute Molecular Screening Center
PLCg1 inh: inhibitors of human phospholipase C gamma1. inhibition, % at 12.2 µM. 370,000 tested, 0.84% active. purified PLC-gamma1, fluorogenic substrate, fluorescence; in the data active = inhibition above about 9.5%
Tn6 DDE FP: disrupts Tn6 cyclic peptide binding to fibrin D-Dimer-E complex. inhibition, % at 8.3 µM. Fibrin DD(E) TRITC-Tn6 fluorescence polarization displacement. P02675. 370,000 tested, 0.21% active;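 active = inhibition above a per-campaign cutoff: mean of compounds within control limits plus 3 SD, cut at about 15% in these data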
ADAM10 inh: inhibitors of human ADAM10; AID 720582; inhibition, % at 7 µM; 370,000 tested, 0.62% active; O14672; recombinant ADAM10, EDANS/DABCYL FRET peptide cleavage, 3 h;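 active = inhibition above a per-campaign cutoff equal to the mean of compounds falling between control-based bounds plus 3 SD, cut at about 20% in these data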
PLC-beta3 inh: blocks human PLC-beta3 enzyme activity; Q01970; Purified PLC-beta3, fluorogenic substrate, fluorescence; inhibition, % at 12.2 µM; 370,000 tested, 0.18% active; in the data active = inhibition above about 11%
Target sequence (Q01970 whole entry, looked up): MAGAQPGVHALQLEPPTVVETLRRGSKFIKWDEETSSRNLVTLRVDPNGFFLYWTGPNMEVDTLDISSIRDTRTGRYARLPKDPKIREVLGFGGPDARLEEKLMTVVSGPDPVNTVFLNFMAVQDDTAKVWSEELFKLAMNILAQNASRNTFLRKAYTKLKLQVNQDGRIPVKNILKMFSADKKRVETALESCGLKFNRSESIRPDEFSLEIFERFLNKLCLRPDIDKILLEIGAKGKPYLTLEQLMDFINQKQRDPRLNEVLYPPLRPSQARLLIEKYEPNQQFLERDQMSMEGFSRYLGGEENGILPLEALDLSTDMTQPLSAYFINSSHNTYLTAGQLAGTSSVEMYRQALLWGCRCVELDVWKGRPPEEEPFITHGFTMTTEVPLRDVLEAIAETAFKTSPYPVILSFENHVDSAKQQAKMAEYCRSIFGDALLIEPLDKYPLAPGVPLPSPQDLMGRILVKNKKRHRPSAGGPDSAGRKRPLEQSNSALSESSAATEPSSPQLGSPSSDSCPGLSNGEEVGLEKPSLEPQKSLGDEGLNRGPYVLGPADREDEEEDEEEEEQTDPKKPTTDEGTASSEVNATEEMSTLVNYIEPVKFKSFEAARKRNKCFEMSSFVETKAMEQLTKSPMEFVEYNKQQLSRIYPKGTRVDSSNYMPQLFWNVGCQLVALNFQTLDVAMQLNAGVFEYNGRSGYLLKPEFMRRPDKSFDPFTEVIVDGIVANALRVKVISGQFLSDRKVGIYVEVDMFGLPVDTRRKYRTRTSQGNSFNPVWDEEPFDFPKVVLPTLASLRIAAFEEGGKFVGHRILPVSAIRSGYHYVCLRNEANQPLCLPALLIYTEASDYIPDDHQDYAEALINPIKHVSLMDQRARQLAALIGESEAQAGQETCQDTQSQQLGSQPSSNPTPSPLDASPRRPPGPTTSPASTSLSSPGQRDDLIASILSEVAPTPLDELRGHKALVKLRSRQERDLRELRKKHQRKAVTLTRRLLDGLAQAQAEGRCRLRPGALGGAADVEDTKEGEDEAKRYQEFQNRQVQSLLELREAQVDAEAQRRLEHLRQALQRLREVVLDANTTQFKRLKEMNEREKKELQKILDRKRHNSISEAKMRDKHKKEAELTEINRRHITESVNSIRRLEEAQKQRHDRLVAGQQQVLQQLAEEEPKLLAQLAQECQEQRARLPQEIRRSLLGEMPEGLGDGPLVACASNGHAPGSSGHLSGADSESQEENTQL
Tn7 DDE FP: inhibitors of Tn7 peptide binding to human fibrin DD(E) | P02675 | FP displacement of FITC-Tn7 peptide from fibrin DD(E); 0% = median of compound wells per plate | inhibition, % at 8.3 µM | 370,000 tested, 0.13% active;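 active = inhibition above the mean of compounds falling within the control limits plus 3 SD of them, cut at about 14% in these data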
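Also added: labelled Tn7 tracer, 0.1 µM; Assay system: human fibrin DD(E) protein; Amount: 2 µM fibrin DD(E); Schedule: 10 min compound pre-incubation, 3 h probe incubation at room temperature; Repeats: one replicate per compound; Read-out basis: percent inhibition; Measured by: fluorescence polarization of the labelled Tn7 tracer.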
ADAM17 inh: inhibits human ADAM17. recombinant ADAM17, EDANS/DABCYL FRET peptide cleavage. P78536. 370,000 tested, 0.83% active. inhibition, % at 6.95 µM. AID 720648;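 active = inhibition above the mean of compounds lying between control limits plus 3 SD, set per campaign, cut at about 8.5% in these data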
Tn7 DDE conf: DD(E)-Tn7 binding inhibition, FP confirmation. shares compounds with Tn7 DDE FP. FP displacement of TRITC-Tn7 peptide from DD(E); 0% set at plate's compound-well median. inhibition, % at 8.3 µM. 460 tested, 5% active. AID 720628;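 active = inhibition above the campaign cutoff, the mean of compounds within control limits plus 3 SD, cut at about 14% in these data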;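 also: displacers lower polarization since freed probe rises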
Tn7 DDE ctr: counter-screen hit for Tn7 peptide-fibrin DD(E) binding disruption; AID 720633; TRITC-Tn7 probe displacement, fluorescence polarization; shares compounds with Tn7 DDE FP; 460 tested, 3% active; inhibition, % at 8.3 µM;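 active = inhibition above the cutoff, the mean of compounds lying between the control bounds plus 3 SD of those compounds, cut at about 17% in these data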
Hits are given with their value; – = inactive. An excerpt weighted towards active compounds, which were near 2.3% of everything screened.

SMILES | PLCg1 inh | Tn6 DDE FP | ADAM10 inh | PLC-beta3 inh | Tn7 DDE FP | ADAM17 inh | others
CCC1(C)NC(=O)N(CC(=O)N2N=C(c3ccccc3)CC2c2ccc(OC)cc2)C1=O (centres undefined) | – | – | – | – | 17 | – | Tn7 DDE conf=–;Tn7 DDE ctr=–
COCCN1CCCC(CNCc2cn(C)nc2-c2ccc(Oc3ccccc3)cc2)C1 (centres undefined) | – | – | – | – | 15 | – | Tn7 DDE conf=–;Tn7 DDE ctr=–
Cc1ccc(-c2nn(-c3ccccc3)cc2CO)cc1 | – | – | – | – | – | –
O=c1c2c3c(sc2n(CCN2CCOCC2)c(=O)n1C1CCCCC1)CCCCC3 | – | – | – | – | – | –
CN(C(=O)COC(=O)C1CCN(S(=O)(=O)c2ccc(Cl)cc2)CC1)C1CCS(=O)(=O)C1 (centres undefined) | – | – | – | – | – | –
CC(=O)Nc1ccc(S(=O)(=O)n2nc(-c3ccc(C)cc3)nc2N)cc1 | – | – | – | – | 14.0 | – | Tn7 DDE conf=–;Tn7 DDE ctr=–
COc1ccccc1CN1C[C@@H]2C[C@@H](c3ccccc3C)N3CCC[C@@]23C1=O | – | – | – | – | 16 | – | Tn7 DDE conf=–;Tn7 DDE ctr=–
CCOC(=O)Cn1c(-c2ccccc2)cc(SC)c(C#N)c1=O | – | – | – | – | 14 | – | Tn7 DDE conf=–;Tn7 DDE ctr=–
CCCCn1nnnc1C(c1ccccc1)N1CCN(c2ccc(C)cc2)CC1 (centres undefined) | – | – | – | 11 | – | –
O=C(OCC(=O)N1CCCc2ccccc21)c1cccc(C(F)(F)F)c1 | – | – | – | – | 15 | – | Tn7 DDE conf=–;Tn7 DDE ctr=–
C[C@@H]1COc2cc(Br)ccc2S(=O)(=O)N1Cc1cn(CC2CCCCC2)nn1 | – | – | – | – | – | –
CC1CCN(CC(O)COCCC23CC4CC(CC(C4)C2)C3)CC1 (centres undefined) | – | – | – | – | 14.9 | – | Tn7 DDE conf=–;Tn7 DDE ctr=–
COC(=O)C(CCSC)NC(=O)c1cc2c(n(-c3ccccc3)c1=O)CCCC2=O (centres undefined) | – | – | – | – | 14.9 | – | Tn7 DDE conf=–;Tn7 DDE ctr=–
Cc1ccc(N2CSC3=C(C#N)C(c4cccs4)CC(=O)N3C2)cc1 (centres undefined) | – | – | – | – | – | –
N#CC1=C(N)Oc2n[nH]c(-c3ccc(F)cc3)c2C1c1cccc(OC(=O)N2CCOCC2)c1 (centres undefined) | – | – | – | – | 15 | – | Tn7 DDE conf=–;Tn7 DDE ctr=–
CN1CCc2c(sc3c2C(=O)NC(c2ccccn2)N3)C1 (centres undefined) | – | 28 | – | – | – | –
CC1CCN(CC(O)COCCOc2ccc(Br)cc2)CC1 (centres undefined) | – | – | – | – | – | –
O=[n+]1c2c(n([O-])c3cc(F)c(N4CCCC4)cc31)CCCC2 | – | – | – | – | – | –
COC(=O)[C@H]1C[C@@]2(N3CCCCC3)c3ccccc3N[C@H]2N1S(=O)(=O)c1ccc([N+](=O)[O-])cc1 | – | – | – | – | – | –
Cc1ccc(S(=O)(=O)C(C#N)c2nc3ccccc3nc2N2CCCC2)cc1 (centres undefined) | – | – | – | – | 16 | – | Tn7 DDE conf=–;Tn7 DDE ctr=–
CCOc1cccc(CNc2ccc(O)cc2)c1OCc1ccc(Cl)cc1Cl | – | 28 | – | – | – | –
COC(=O)[C@@]12C[C@@H](CC(=O)NCc3ccc(OC)c(OC)c3)C(=O)N(CCc3ccc(OC)c(OC)c3)C1=CCC(C)(C)C2 | – | – | – | – | – | –
CCOC(=O)[C@@]12CCC3=C1N(CCC3)C(=O)[C@H](CC(=O)NCc1ccc(C)o1)C2 | – | – | – | – | – | –
Cc1ccc[n+](-c2nc([O-])sc2C=O)c1 | – | – | – | – | 25 | – | Tn7 DDE conf=–;Tn7 DDE ctr=–
COc1ccc(C2C(C(=O)Nc3ccc(Cl)cc3)CCC(=O)N2c2ccc(OC)cc2)cc1 (centres undefined) | – | – | – | – | – | –
SMILES | PLCg1 inh | Tn6 DDE FP | ADAM10 inh | PLC-beta3 inh | Tn7 DDE FP | ADAM17 inh | others
O=C(c1nc(-c2ccccc2)n(-c2ccccc2)n1)N1CCN(S(=O)(=O)c2ccccc2)CC1 | 11 | – | – | – | – | –
O=c1oc2c(O)cccc2cc1-c1nc2ccccc2[nH]1 | – | – | – | – | 36 | – | Tn7 DDE conf=21;Tn7 DDE ctr=–
CCOc1ccc(-n2c(SCC(=O)Nc3ccc(S(=O)(=O)Nc4cc(C)nc(C)n4)cc3)nnc2-c2ccc(OC)cc2)cc1 | – | – | – | – | – | –
NS(=O)(=O)c1ccc(CCNc2nn3c(-c4ccc(F)c(Cl)c4)cnc3s2)cc1 | – | – | – | – | 14 | – | Tn7 DDE conf=–;Tn7 DDE ctr=–
CC1(C)Cc2c(cnn2-c2ccccc2)C(NC(=O)CCCN2CCCCC2=O)C1 (centres undefined) | – | – | – | – | 16 | – | Tn7 DDE conf=–;Tn7 DDE ctr=–
CCCC[C@H](C(=O)N(C)c1ccccc1)[C@@H](O)c1ccc(Cl)cc1 | – | – | – | – | – | –
CC(C)(C)c1ccc(C(=O)Nc2cc(Cl)ccc2-c2nn[nH]n2)cc1 | – | – | – | – | – | –
COC(=O)[C@]12C[C@H](CC(=O)N3CCOCC3)C(=O)N(Cc3ccc4c(c3)OCO4)C1=C[C@H](C(C)C)O[C@@H]2C1CC1 | – | – | – | – | – | –
COc1ccc(S[C@]2(C(=O)N3CCN(c4ncccn4)CC3)CC(=O)N(c3ccccc3)[C@@H]2c2ccc(OC)cc2)cc1 | – | – | – | – | – | –
O=C(c1ccccc1)N1CCSc2sccc2C1=O | – | – | – | – | 15.2 | – | Tn7 DDE conf=–;Tn7 DDE ctr=–
COC(=O)CNC(=O)[C@H](Cc1ccccc1)NC1(C(=O)NCCc2c[nH]c3ccccc23)CCCCC1 | – | – | – | – | – | –
C=CCN1C(=O)[C@@H](CC(=O)N2CCCCC2)[C@]2(C(=O)OCC)CCCCC/C=C/12 | – | – | – | – | – | –
Cc1ccc(-n2c(SCC(=O)Nc3ccc4c(c3)OCCO4)nnc2-c2cnccn2)cc1 | – | – | – | – | – | –
Cc1nc(SCc2ccccc2C#N)n[nH]1 | – | – | – | – | – | –
COc1ccc2c(c1)OC[C@H]1[C@H]2N2C(=O)c3ccc(F)cc3NC(=O)[C@@]2(C)[C@H]1c1ccccc1 | – | – | – | – | – | 9.1
COc1cc(/C=N/NC(=O)C(Cc2c[nH]c3ccccc23)NC(=O)OCc2ccccc2)cc([N+](=O)[O-])c1O (centres undefined) | 11 | – | 41 | – | – | 9.1
Cc1ccc(N2C(=O)c3cccc4c(N)ccc(c34)C2=O)c2cccnc12 | – | – | – | – | 19 | – | Tn7 DDE conf=–;Tn7 DDE ctr=–
c1ccc(Cn2c(SCC3CCC3)nnc2-c2cccnc2)cc1 | – | – | – | – | – | –
O=C(Nc1ccc(Cl)c(Cl)c1)Oc1ccc(NC(=O)c2ccco2)cc1 | – | – | – | – | 19 | –
O=C(CNc1n[nH]c(=O)[nH]c1=O)N/N=C/c1ccccc1 | – | – | – | – | 15 | – | Tn7 DDE conf=–;Tn7 DDE ctr=–
